Compound activity: PubChem, Broad Institute
MLL AF4-AF9 inh = inhibitors of human MLL-AF4/AF9 interaction | P42568 | AlphaScreen, biotin-AF4 peptide binding to FLAG-AF9 | inhibition, % at 10 µM | actives 0.47% (n = 350,000) | AID 651704;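 active means every replicate reaching a set inhibition limit, whatever the replicate mean, cut at about 25% in these data; inconclusive means mean inhibition reaches that limit but some replicates miss it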;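 further: 0% = plate neutral control median and 100% = total signal loss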
Target sequence (P42568 whole entry, looked up): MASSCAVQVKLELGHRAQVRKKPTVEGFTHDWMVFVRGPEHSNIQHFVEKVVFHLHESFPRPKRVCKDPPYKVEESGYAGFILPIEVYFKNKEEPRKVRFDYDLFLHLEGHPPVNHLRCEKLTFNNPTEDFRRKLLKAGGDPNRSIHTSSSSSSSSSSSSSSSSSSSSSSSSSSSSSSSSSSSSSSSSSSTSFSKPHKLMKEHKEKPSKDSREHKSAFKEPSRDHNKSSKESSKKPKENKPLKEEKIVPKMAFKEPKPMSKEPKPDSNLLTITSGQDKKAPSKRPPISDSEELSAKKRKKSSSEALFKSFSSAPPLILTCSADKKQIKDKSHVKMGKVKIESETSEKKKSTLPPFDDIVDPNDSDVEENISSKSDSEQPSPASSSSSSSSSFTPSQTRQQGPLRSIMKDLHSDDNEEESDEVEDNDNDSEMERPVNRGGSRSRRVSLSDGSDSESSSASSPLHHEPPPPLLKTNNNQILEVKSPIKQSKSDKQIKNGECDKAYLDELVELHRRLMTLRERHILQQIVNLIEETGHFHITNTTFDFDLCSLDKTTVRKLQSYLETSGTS
CaV13 ICDI inh = Disruptors of the CACNA1D IQ motif to Ca2+-dependent inactivation inhibitor domain association, primary screening, Förster resonance energy transfer in intact living …; HEK cells, CFP/YFP FRET ICDI-IQ, plate reader, 10 min; percent FRET-ratio fall versus neutral wells; actives 0.098% (n = 340,000); inhibition, % at 12.3 µM;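 active means mean replicate inhibition of at least 30% and at least 1% of replicates passing that level; inconclusive means only one of the two criteria is met; inactive means neither criterion is met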;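 further: 0% = median of the neutral control wells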
S100A4 MyoIIA = S100A4-myosin IIA interaction inhibition; P26447; S100A4/TAMRA-MyoIIA peptide fluorescence polarization; inhibition, % at 10.7 µM; actives 0.14% (n = 360,000);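 active means mean inhibition of at least 70% across replicates, with every replicate also reaching that level; inconclusive means mean inhibition reaches 70% but some replicates fall short; inactive means mean inhibition below 70%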
Target sequence (P26447 whole entry, looked up): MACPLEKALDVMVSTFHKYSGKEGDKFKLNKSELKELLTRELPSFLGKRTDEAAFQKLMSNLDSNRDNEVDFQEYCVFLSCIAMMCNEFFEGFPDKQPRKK
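assay system = human S100A4 monomer with TAMRA-labelled myosin IIA peptide | also added = labelled myosin peptide probe, 5 nM | incubation = 5 min between mix addition and reading | control set = DMSO and TFP controls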
SIRT5 inh = sirtuin-5 (human) deacylase inhibition | Purified SirT5, succinyl-peptide AMC, trypsin-coupled fluorescence | inhibition, % at 15 µM | actives 1.1% (n = 330,000); in the data active means inhibition above about 15%; inconclusive means no clear call, values can overlap the other calls
DENV2 CPE = inhibitors of DENV2 cytopathic effect. DENV2-infected cells, cytopathic effect rescue, plate reader. CPE inhibition, % at 9.99 µM. actives 1.7% (n = 350,000). AID 651640; in the data active means CPE inhibition above about 20%, passing the limit was not always enough; inconclusive means no clear call, values can overlap the other calls; tested in BHK-21 cells;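 further: 0% = median of neutral control wells and 100% = median of positive control wells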
* marks the source's active call; other numbers are inactive results; ? = inconclusive; / = no result shown. Shown are actives, neighbours in structure and some others; about 2.7% of the full set was active somewhere.

SMILES | MLL AF4-AF9 inh | CaV13 ICDI inh | S100A4 MyoIIA | SIRT5 inh | DENV2 CPE
C[C@@H]1CN([C@H](C)CO)C(=O)c2cc(-c3ccc(C(=O)N(C)C)cc3)cnc2O[C@@H]1CN(C)Cc1ccc(C(=O)O)cc1 | -8.5 | / | 2.3 | -0.1 | -1.2
Cc1ccc(S(=O)(=O)Nc2ccc3c(c2)CC(=O)N([C@H](C)CO)C[C@@H](C)[C@H](CN(C)Cc2ccc(Oc4ccccc4)cc2)O3)cc1 | -6.5 | / | 12.3 | 1.1 | 58.5*
C/C=C(\C)C(=O)NCCN1C2=NC[C@@H](C)N2C[C@@H]1Cc1ccc(OC)cc1 | 4.1 | -9.1 | -0.8 | / | 1.4
CCCNC(=O)C1(C)CCCN(Cc2cccc(Oc3ccccc3)c2)C1 (configuration not stated) | -0.4 | -4.5 | 3.9 | 20.4* | -7.1
COc1ccc(C2=CC(=O)CC(c3ccc(OC)cc3)C2)cc1 (configuration not stated) | -1.3 | -19.6 | -13.5 | -1.1 | 4.9
Cc1ccc(CN2C(=O)CCC2(C)c2nnnn2Cc2ccccc2)cc1 (configuration not stated) | -1.6 | -6.1 | -10.6 | 1.2 | ?
Cn1c(SCc2ccccc2)nnc1-c1ccncc1 | -1.6 | -6.9 | -2.3 | -3.0 | 7.7
C[C@H](CO)N1C[C@H](C)[C@@H](CN(C)Cc2ccc(Cl)c(Cl)c2)Oc2ccc(NS(=O)(=O)c3ccc(Cl)cc3)cc2CC1=O | 0.1 | / | -8.0 | 24.5* | -15.6
COc1ccc(-n2nnnc2C2(C)CCC(=O)N2Cc2ccccc2)cc1 (configuration not stated) | / | -15.3 | -13.5 | -0.5 | 63.4*
C[C@H](CO)N1C[C@H](C)[C@@H](CN(C)Cc2ccccc2)Oc2ccc(NC(=O)Nc3ccccc3)cc2CC1=O | 12.3 | / | -8.0 | 6.5 | 24.8*
C[C@H]1CN([C@@H](C)CO)C(=O)c2cccc(NC(=O)NC3CCCCC3)c2O[C@@H]1CN(C)Cc1ccc(C(=O)O)cc1 | -8.4 | / | 3.6 | 24.7* | 3.1
COc1ccc(NC(=O)Nc2ccc3c(c2)C(=O)N([C@H](C)CO)C[C@H](C)[C@H](CN(C)C(=O)CCCN(C)C)OCCCC[C@H](C)O3)cc1 | 5.9 | / | 47.0 | -5.7 | 3.1
CS(=O)(=O)N1[C@@H]2c3ccc(-c4cccc(F)c4)c(=O)n3C[C@@H]2[C@@H](CO)[C@@H]1C(=O)NC1CCC1 | -6.2 | / | 13.9 | -14.6 | -11.0
Cc1ccc(C)c(NC(=O)CN2C(=O)C3CC=CCC3C2=O)c1 (configuration not stated) | -1.1 | -10.8 | -3.8 | 11.2 | 44.8*
COc1ccc(NC(=O)N(C)C[C@H]2Oc3ccc(NC(=O)CCN4CCOCC4)cc3C(=O)N([C@@H](C)CO)C[C@@H]2C)cc1 | -2.2 | / | 1.3 | -3.1 | -7.2
C[C@H](CO)N1C[C@H](C)[C@@H](CN(C)CC2CCCCC2)Oc2c(NC(=O)Cc3ccccc3)cccc2C1=O | 1.4 | -4.1 | 17.7 | 20.5* | -9.3
Cc1ccc(S(=O)(=O)N(C)C[C@H]2Oc3ccc(NS(=O)(=O)c4ccccc4)cc3C(=O)N([C@@H](C)CO)C[C@H]2C)cc1 | -1.4 | / | -1.5 | 1.8 | -12.5
N=c1oc2ccc(Br)cc2cc1C(=O)NCc1ccc(F)cc1 | -4.0 | -5.2 | 3.5 | 2.9 | -7.5
COc1ccc(CN(C)C[C@H]2OCCCC[C@@H](C)Oc3ccc(NS(=O)(=O)c4ccc(F)cc4)cc3C(=O)N([C@@H](C)CO)C[C@@H]2C)cc1 | 4.4 | / | 8.9 | -4.0 | ?
C[C@H]1CN([C@@H](C)CO)S(=O)(=O)c2ccc(C3=CCCCC3)cc2O[C@@H]1CN(C)C(=O)Nc1ccc2c(c1)OCO2 | 12.5 | / | 0.7 | 12.6 | -2.2
CCOC(=O)[C@]12CCC=C1N(Cc1cccc3ccccc13)C(=O)[C@H](CC(=O)N1CCCC1)C2 | 1.1 | -0.9 | 0.0 | -7.3 | 37.3*
O=C(O)CCN1C(=O)/C(=C\c2cccc(OCC(=O)Nc3ccc(Cl)cc3)c2)SC1=S | -22.7 | -4.3 | 2.4 | 1.5 | 0.0
COc1ccc(S(=O)(=O)N(C)C[C@@H]2OCCCC[C@@H](C)Oc3ccc(NS(=O)(=O)c4ccc(C)cc4)cc3C(=O)N([C@@H](C)CO)C[C@H]2C)cc1 | -0.8 | / | 11.9 | 17.1* | -1.9
C[C@@H](NC(=O)C[C@H]1CC[C@@H](NC(=O)C2CCC2)[C@H](CO)O1)c1ccccc1 | 3.9 | / | 5.7 | 2.4 | 5.8
C[C@@H]1CCCCO[C@H](CN(C)C(=O)CCCN(C)C)[C@@H](C)CN([C@H](C)CO)C(=O)c2cc(NC(=O)CCCN(C)C)ccc2O1 | -3.4 | / | 1.4 | 2.1 | 20.4*
SMILES | MLL AF4-AF9 inh | CaV13 ICDI inh | S100A4 MyoIIA | SIRT5 inh | DENV2 CPE
CS(=O)(=O)Nc1ccc2c(c1)[C@@H]1C[C@@H](CC(=O)N3CCc4ccccc4C3)O[C@H](CO)[C@@H]1O2 | -0.2 | / | 6.1 | -0.3 | 1.3
C[C@H]1CN([C@@H](C)CO)C(=O)c2ccccc2-c2ccccc2CO[C@@H]1CN(C)C(=O)[C@@H]1CCCN1C | -1.1 | / | 2.9 | -0.4 | 6.5
Cc1ccc(S(=O)(=O)Nc2ccc3c(c2)CC(=O)N([C@H](C)CO)C[C@H](C)[C@@H](CN(C)S(=O)(=O)c2ccc(C)cc2)O3)cc1 | -2.2 | / | 7.3 | -0.9 | 66.9*
C[C@H](CO)N1C[C@H](C)[C@H](CN(C)S(=O)(=O)c2ccc(Cl)cc2)Oc2ccc(NC(=O)CCN3CCOCC3)cc2C1=O | 0.8 | / | 5.2 | -0.2 | -4.7
C[C@@H]1CN([C@@H](C)CO)C(=O)c2cccc(NC(=O)C3CCOCC3)c2O[C@@H]1CN(C)Cc1ccncc1 | 44.3* | / | -2.9 | 0.8 | 3.5
CCOc1cc(CNCCN2CCOCC2)ccc1OCc1ccccc1Cl | 17.6 | -1.6 | -2.8 | -0.6 | 28.9*
C[C@@H](NC(=O)C[C@H]1CC[C@H](NC(=O)C2CC2)[C@H](CO)O1)c1ccccc1 | -0.6 | / | 8.9 | 1.7 | -5.9
CC1=CC(=O)C2=C(C)CCC3C(C)C(=O)OC3C12 (configuration not stated) | -2.4 | / | -2.3 | -0.2 | 21.6*
COCC(=O)N(C)C[C@H]1Oc2ncc(-c3ccccc3OC)cc2C(=O)N([C@@H](C)CO)C[C@@H]1C | -16.5 | / | 1.3 | 0.7 | 21.4*
COc1ccc(C#Cc2ccc3c(c2)[C@H]2[C@H](CCN2C(=O)c2cnccn2)[C@H](CO)N3)cc1 | 2.8 | / | / | / | /
Cc1ccccc1S(=O)(=O)N1CC(=O)N2[C@H](C1)[C@H](c1ccc(C#Cc3ccccc3)cc1)[C@@H]2CO | -0.4 | / | -6.5 | 0.3 | 12.9
Cc1cc(OC(=O)c2ccccc2Cl)c([N+](=O)[O-])c(=O)[nH]1 | -15.2 | -5.4 | -7.7 | -0.5 | 8.4
CCc1cc(CNC(=O)CCc2nnc(CCCc3ccccc3)o2)on1 | -50.5 | 2.8 | -3.0 | 19.5* | -3.3
CC(NC(=O)c1ccc(C(C)(C)C)cc1)C(c1cccs1)N1CCOCC1 (configuration not stated) | -2.5 | -7.1 | -8.7 | -4.4 | -3.9
CCCN1C[C@H](C)[C@H](OC)CN(C)C(=O)c2cc(NC(=O)NC3CCCCC3)ccc2OC[C@@H]1C | -0.8 | / | 115.7* | 4.2 | 14.6
CO[C@H]1CN(C)C(=O)c2ccc(NC(=O)CC(F)(F)F)cc2OC[C@H](C)N(C(=O)C2CCOCC2)C[C@H]1C | -2.4 | / | -20.6 | -1.5 | 23.9*
C[C@H]1CN([C@@H](C)CO)C(=O)c2cc(NC(=O)CCCCCC(=O)Nc3ccccc3N)ccc2O[C@H]1CN(C)S(=O)(=O)c1cccs1 | -3.0 | / | 98.3* | -1.5 | 0.3
Nc1ccc2ccccc2c1C(=O)c1ccccc1 | -40.2 | -5.0 | -1.6 | / | 57.0*
COc1ccccc1N1CCN(/N=C/C=C/c2ccccc2[N+](=O)[O-])CC1 | 48.3* | 1.4 | 2.1 | 0.8 | 0.5
C[C@H]1CN([C@@H](C)CO)C(=O)c2cc(NC(=O)NC3CCCCC3)ccc2O[C@@H]1CN(C)C | -2.6 | / | 2.7 | / | 6.2
